Experimental data pooled from the literature.
Target: Inhibitor of nuclear factor kappa-B kinase subunit alpha (CHUK, Homo sapiens, UniProt O15111)
Residues used in one study (O15111 1-745): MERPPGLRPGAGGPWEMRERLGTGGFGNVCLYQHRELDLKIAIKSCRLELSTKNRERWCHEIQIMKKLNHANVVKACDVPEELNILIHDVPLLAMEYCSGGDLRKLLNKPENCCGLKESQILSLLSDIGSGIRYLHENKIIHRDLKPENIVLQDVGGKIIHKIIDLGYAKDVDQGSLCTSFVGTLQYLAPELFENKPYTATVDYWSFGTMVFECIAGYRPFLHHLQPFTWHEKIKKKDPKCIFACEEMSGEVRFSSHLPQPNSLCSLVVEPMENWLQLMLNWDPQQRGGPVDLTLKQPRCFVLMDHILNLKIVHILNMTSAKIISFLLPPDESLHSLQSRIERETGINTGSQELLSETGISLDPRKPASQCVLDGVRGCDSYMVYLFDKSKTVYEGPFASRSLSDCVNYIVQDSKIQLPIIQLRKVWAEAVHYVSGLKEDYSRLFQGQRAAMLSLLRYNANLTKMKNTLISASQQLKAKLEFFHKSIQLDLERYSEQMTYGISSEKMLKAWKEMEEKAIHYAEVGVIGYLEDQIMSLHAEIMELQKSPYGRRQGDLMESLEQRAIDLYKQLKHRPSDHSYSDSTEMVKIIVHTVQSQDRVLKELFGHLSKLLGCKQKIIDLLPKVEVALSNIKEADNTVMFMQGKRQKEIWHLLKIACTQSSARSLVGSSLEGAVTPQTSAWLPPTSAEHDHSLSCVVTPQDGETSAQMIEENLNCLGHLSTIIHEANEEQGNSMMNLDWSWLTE

| SMILES | assay | conditions | remaining binding [%] |
| --- | --- | --- | --- |
| COc1cc(-c2cn(C3CCc4ccccc4N(CC(F)(F)F)C3=O)nn2)ccc1-n1ccc(C)n1 (stereo not shown) | cell-free assay, competition with immobilised ligand | 1 µM | 98 |
| F[C@@H]1CCN(c2nccc(-c3cnn4ncccc34)n2)C1 | binding | 1 µM | 100 |
| COc1ncc2cc3ccccc3nc2c1C#N | cell-free assay, competition with immobilised ligand | 5 µM | 98 |
| Cc1cnc(Nc2ccc(C(=O)N3CCC(N4CCCC4)CC3)cc2)nc1-c1cc2ccccc2s1 | binding, competition with immobilised ligand | 1 µM | 1.3 |
| C[C@@H]1CCN(c2nccc(-c3cnn4ncccc34)n2)C1 | binding | 1 µM | 81 |
| Cc1nccc(COC(=O)N2C[C@@H]3[C@@H](CNC(=O)c4ccc5[nH]nnc5c4)[C@@H]3C2)n1 | cell-free assay, competition with immobilised ligand | 1 µM | 100 |
| O=C(NCCCN1CCOCC1)c1ccc(Nc2ncc(Cl)c(-c3ccc(Cl)s3)n2)cc1 | binding, competition with immobilised ligand | 1 µM | 51 |
| CN(CCCC(F)(F)F)c1nccc(-c2cnn3ncccc23)n1 | binding | 1 µM | 99 |
| Cn1cc(Cl)c2c(Oc3c(F)cc(Nc4cc(Cl)nc(N)n4)cc3F)ccnc21 | cell-free assay, competition with immobilised ligand | 0.1 µM | 85 |
| Cc1cnn2ncc(-c3ccnc(N(C)C)n3)c2c1 | binding | 1 µM | 69 |
| COc1cnc(Nc2cccc(S(N)(=O)=O)c2)nc1N1CCN(c2ccccc2)C(=O)C1 | binding, competition with immobilised ligand | 1 µM | 91 |
| O=C(c1ccc(Nc2nccc(-c3cc4ccccc4s3)n2)cc1)N1CCC(N2CCCC2)CC1 | binding, competition with immobilised ligand | 1 µM | 0.2 |
| C[C@@H](c1ccc(-n2cnc3c(N)ncnc32)cc1)N1CCc2nn(C)c(Cc3ccccc3)c2C1=O | binding, competition with immobilised ligand | 0.1 µM | 80 |
| CN(C)c1nccc(-c2cnn3ncccc23)n1 | binding | 1 µM | 81 |
| CNC(=O)[C@@H]1CC[C@@H](n2c(-c3ccc4cnccc4c3)nc3ccc(C(=O)NCc4cccc(C(N)=O)c4)cc32)C1 | binding, competition with immobilised ligand | 1 µM | 100 |
| N[C@@H]1CCN(c2nccc(-c3cnn4ncccc34)n2)C1 | binding | 1 µM | 100 |
| C=CC(=O)N1CCC(C(=O)NCC(=O)N2CCN(c3nc(-c4cnc(N)nc4C(F)F)nc(N4CCOCC4)n3)CC2)CC1 | binding, competition with immobilised ligand | 1 µM | 71 |
| O=C(Nc1ccc(Oc2ccc(F)cc2)cc1)N1CCc2ncccc2[C@H]1c1ccc(F)cc1 | cell-free assay, competition with immobilised ligand | 1 µM | 100 |
| CC1CCCN1c1nccc(-c2cnn3ncccc23)n1 (stereo not shown) | binding | 1 µM | 86 |
| CCCOc1ccc([C@@H]2[C@@H](C(=O)O)[C@H](c3ccc4c(c3)OCO4)CN2CC(=O)Nc2c(CC)cccc2CC)cc1 | cell-free assay, competition with immobilised ligand | 1 µM | 86 |
| FC(F)(F)Oc1cccc(-c2cnc3ccc(-c4ccncc4)nn23)c1 | cell-free assay, competition with immobilised ligand | 5 µM | 39 |
| C[C@@]1(Cc2ccc(C#N)cc2)C(=O)N(c2cc(Cl)cc(Cl)c2)c2ncc(C(=O)NC3(c4nc(C5CCC5)no4)CC3)n21 | cell-free assay, competition with immobilised ligand | 1 µM | 100 |
| C[C@@H]1CN(c2ccc3ncc(-c4ccc5[nH]nc(C6CC6)c5c4)n3n2)C[C@H](C)O1 | binding, competition with immobilised ligand | 0.5 µM | 85 |
| COc1ccc2cc(OCC3(C(=O)O)CN(C(=O)c4ccc(F)cc4)C3)ccc2c1 | cell-free assay, competition with immobilised ligand | 1 µM | 100 |
| O=C(NCC1CCOCC1)c1n[nH]cc1NC(=O)c1c(F)cccc1F | binding, competition with immobilised ligand | 1 µM | 86 |
